aDG glyco act = increases alpha dystroglycan glycosylation | Pro5-aDG cells, alpha-DG glycosylation AlphaScreen (IIH6); 0% Pro5, 100% B10-LARGE cell signal | activation, % at 10 µM | hit rate 0.22% among 360,000;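 active = activation of at least 8% versus controls, or a plate z-score of at least 8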;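 note: Pro5 are CHO cells carrying HIG-tagged alpha-DG that lacks glycosylation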
Rev-erbA mod = modulators of human Rev-erb alpha DNA binding | Rev-erbα–FITC-DNA binding, fluorescence polarization, 90 min | hit rate 0.79% among 370,000 | activity, % at 10 µM;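 active = activity above about 14%, limit read from the data; passing the limit was not always enough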;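 note: 0% = DMSO wells with 35 nM protein and 100% = DMSO wells with 750 nM protein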
Target sequence (P20393 whole entry, looked up): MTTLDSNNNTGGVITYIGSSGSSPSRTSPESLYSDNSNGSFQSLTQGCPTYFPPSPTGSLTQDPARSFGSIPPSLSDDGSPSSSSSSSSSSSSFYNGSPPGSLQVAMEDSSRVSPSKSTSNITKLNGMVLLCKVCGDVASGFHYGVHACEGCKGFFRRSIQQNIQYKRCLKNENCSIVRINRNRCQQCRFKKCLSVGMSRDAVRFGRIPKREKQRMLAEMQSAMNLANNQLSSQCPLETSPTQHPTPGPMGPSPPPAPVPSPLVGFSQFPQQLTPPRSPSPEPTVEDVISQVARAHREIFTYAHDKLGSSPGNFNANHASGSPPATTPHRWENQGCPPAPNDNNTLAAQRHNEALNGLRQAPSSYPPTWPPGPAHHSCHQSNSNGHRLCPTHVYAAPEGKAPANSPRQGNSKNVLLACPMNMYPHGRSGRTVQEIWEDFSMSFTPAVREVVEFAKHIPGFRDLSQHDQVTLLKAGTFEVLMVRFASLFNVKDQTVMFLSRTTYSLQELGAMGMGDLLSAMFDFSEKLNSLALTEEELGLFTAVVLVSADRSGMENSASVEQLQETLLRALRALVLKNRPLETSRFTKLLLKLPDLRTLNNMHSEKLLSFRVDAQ
CSN inh = CSN deneddylation inhibition; Q92905; Purified CSN, SCF-Nedd8-OG deneddylation, fluorescence polarization; inhibition, % at 12.5 µM; hit rate 0.38% among 360,000; AID 651999;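 active = pattern-corrected inhibition above about 35%, with an unprinted fluorescence ratio check between 0.5 and 1.5, limit read from the data, passing the limit was not always enough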;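 note: 0% = enzyme with substrate and 100% = substrate without enzyme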
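Assay system: purified human Csn5 enzyme expressed in HEK293T cells; Input: 0.24 nM Csn5 enzyme, final concentration; Reagent: 10 nM SCFSkp2-Nedd8OG; Compound dosing: 12.5 µM single point; Times: reaction 90 min, room temperature; Technique: fluorescence polarization readout.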
HNF4A DNA FP = change in binding of human HNF4 alpha to DNA | AID 1224865 | P41235 | HNF4a-FITC DNA binding, fluorescence polarization, 1 h | activity change, % at 10 µM | hit rate 0.3% among 360,000; in the data active = activity change above about 30%, passing the limit was not always enough
An asterisk follows results filed as active; . = no result given; + = active, no number. In the library only some 1.5% were active in any assay of this set; here they are far more common.

SMILES	aDG glyco act	Rev-erbA mod	CSN inh	HNF4A DNA FP
COc1cc(/C=C2\SC(=S)N(NC(=O)c3ccccc3OC)C2=O)ccc1O	0	9	5	48*
CC(C)C(=O)NC(=S)/C=C1/N(C)c2ccccc2C1(C)C	1	4	48*	69*
CN(C)c1ccc(/C=C(\C#N)C(=O)c2ccccc2)cc1	0	11	77	77*
Cn1cccc1/C=C1\SC(=S)N(NC(=O)c2ccccc2)C1=O	0	14	34	86*
O=C(O)c1ccccc1N1C(=O)c2cccc3cccc(c23)C1=O	0	6	-2	3
COc1ccc(C(=O)/C=C/Nc2ccc([N+](=O)[O-])cc2C)cc1OC	0	1	46*	37*
O=C1S/C(=C\c2ccc(N3CCOCC3)o2)C(=O)N1Cc1ccc(F)cc1	0	.	115	130
CCc1ccc(NC(=O)c2cc(-c3ccc(OC)cc3)on2)cc1	0	-5	-7	2
COc1ccc(-c2nc3ccc(C)cn3c2Cc2ccccc2C(F)(F)F)cc1OC	.	6	.	.
Cn1c(=O)c(=O)n(C)c2cc(S(=O)(=O)N3CCCCC3)ccc21	0	-3	3	-3
CN1CC=C(c2ccccc2)N(c2ccc(Cl)cc2)C1=O	.	10	.	.
Nc1cc(-c2ccccc2)nn1S(=O)(=O)c1ccc(Br)cc1	0	-1	+	2
CCCCN1C[C@@H](COCc2ccccc2)Oc2cc(F)ccc2S1(=O)=O	.	-2	.	.
O=C(N/N=C/c1c(O)n(Cc2ccccc2)c(=O)c2ccccc12)c1cccnc1	0	6	20	42*
COC(=O)c1ccc(OCC(=O)Nc2ccccc2C(=O)NC2CC2)cc1	-1	1	-4	0
COC(=O)[C@]12C[C@H](CC(=O)NCc3cccs3)C(=O)N(CCC3=CCCCC3)C1=C[C@H](C(C)C)O[C@@H]2C1CC1	.	1	.	.
CN(C)c1nc(SCC#N)nc(N2CCOCC2)n1	0	0	-2	43*
COc1ccc(NS(=O)(=O)c2cc([N+](=O)[O-])ccc2N/N=C/c2c(C)[nH]c3ccccc23)cc1	0	1	18	77*
COc1ccc(C(=O)/C=C/Nc2ccc([N+](=O)[O-])cc2C)c(OC)c1	0	5	8	19
CC/C(=N\NC(=O)C1CCCC1)c1cccc(Br)c1	0	1	2	-1
O=C(CN1C(=O)C2(OCCCO2)c2ccccc21)NCc1ccccc1Cl	.	6	.	.
COc1ccc(S(=O)(=O)NCc2cccnc2)cc1OC	0	0	-2	46*
COc1ccc(N/C=C/C(=O)c2ccc(OC)c(OC)c2)cc1	0	-6	-6	4
C/C(N)=C(/C#N)C(=O)CSc1nc2ccccc2c(=O)n1-c1ccccc1C	-1	-1	8	2
COc1ccc(CCC[C@H](CCC(=O)N(c2ccccc2)c2ccccc2)CCc2ccccc2)cc1	.	0	.	.
SMILES	aDG glyco act	Rev-erbA mod	CSN inh	HNF4A DNA FP
CC(CCN1CCC(C(O)(c2ccccc2)c2ccccc2)CC1)Oc1ccccc1C#N (stereo not drawn)	.	3	.	.
Cc1nc2nc(SCC(=O)NCCCN3CCCCCC3)nn2c(C)c1Cc1ccccc1	0	2	88*	68*
C=CCn1c(SCC(=O)c2c(C)[nH]c3ccccc23)nnc1-c1ccncc1	0	-32	36*	5
COc1ccc(Cn2c(O)c(/C=N/NC(=O)c3cccnc3)c3ccccc3c2=O)cc1	-1	0	31	44*
CC(C)(C)c1ccc(-c2nnc(SCC(=O)Nc3ccc(S(=O)(=O)Nc4nccs4)cc3)n2-c2ccc(Cl)cc2)cc1	.	0	.	.
COC(CNC(=O)[C@H](Cc1c[nH]c2ccccc12)NC1(C(=O)NC(c2ccccc2)c2ccccc2)CCCCC1)OC	.	-5	.	.
O=C(Nc1ccccc1-c1nc2ccccc2[nH]1)c1ccc(N2C(=O)CCC2=O)cc1	0	14	54*	85*
N#C/C(=C\c1ccccc1C(=O)O)c1nc2ccccc2[nH]1	0	-2	0	0
CCCCCCC(C)n1cc(C(C)=O)c(=O)[nH]c1=O (stereo not drawn)	0	3	50*	0
Cc1c(NC(=O)C2CCCN2S(=O)(=O)c2ccccc2)c(=O)n(-c2ccccc2)n1C (stereo not drawn)	0	1	57*	2
CN(C)CCNc1ccc(CO)c2sc3ccc(O)cc3c(=O)c12	0	11	5	36*
CCc1nnc2sc(-c3ccc(NC(=O)c4ccco4)cc3)nn12	0	-6	0	6
Cc1c(O)ccc(/C=N/Nc2ncccc2[N+](=O)[O-])c1O	5.8*	-7	-1	0
Cc1ccc(Cc2c(-c3cccc(Cl)c3)nc3c(C)cc(Br)cn23)cc1	0	12	3	-1
Cc1cc(NS(=O)(=O)c2ccccc2)c(C)c(Cl)c1O	16*	0	4	1
Cn1cccc1/C=C1\SC(=S)N(NC(=O)c2ccc(F)cc2)C1=O	0	11	54*	91*
CCOC(=O)COc1cc(=O)n(CC)c2ccccc12	0	1	108*	-1
CCc1ccc(CNC(=O)CCCn2c(=O)c3cccn3c3cccnc32)cc1	0	1	4	2
COc1ccc(CNCC#CC2=CCCCC2)c(OC)c1	.	0	.	.
O=c1/c(=C\c2ccc(O)cc2)sc2nc(-c3ccccc3)c(-c3ccccc3)n12	0	3	13	52*
Cn1c(N)c(C(=O)CSc2nnc(-c3c[nH]c4ccccc34)n2C2CC2)c(=O)[nH]c1=O	0	-2	35*	-2
COc1ccc(/C=c2\s/c(=C/C(=O)c3ccc(C)cc3)[nH]c2=O)cc1OC	0	15	32	67*
COc1ccc(OC)c(CN2C(=O)CSCCC2(C)c2nnnn2C2CCCC2)c1 (stereo not drawn)	.	-12	.	.
O=C(N/N=C/c1ccncc1)c1cccc(NC(=O)c2ccc(Cl)cc2)c1	0	-10	78*	12
CC1(c2nnnn2-c2ccc3c(c2)OCCO3)CCC(=O)N1CCCn1ccnc1 (stereo not drawn)	0	-4	102*	-1
CCOC(=O)c1c(NC(=O)CSc2cccc[n+]2[O-])sc(C(=O)Nc2ccccc2)c1C	0	1	105*	6
COc1ccc(N2CCN(C(=O)COc3ccc4c(C)c(C)c(=O)oc4c3C)CC2)cc1	0	.	-2	2

Screening data from PubChem BioAssay.
